Measured values reported in ChEMBL document CHEMBL4814038, “Discovery of sertraline and its derivatives able to combat drug-resistant gastric cancer cell via inducing apoptosis” (Bioorg Med Chem Lett, 2021).
Calls of active or inactive are those of the source. No cut-off for these calls is given here.

Assays:
SGC-7901 [1] = experiment: Antiproliferative activity against cisplatin resistant human SGC-7901 cells assessed as sensitizing activity at 20 uM in presence of cisplatin; format: functional, cell-based
How it was run: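 Cisplatin-resistant SGC-7901/DDP cells treated with each compound at 20 μM in combination with DDP (15 μM). Sensitizing effect read as inhibition of proliferation.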

SGC-7901 [2] = experiment: Antiproliferative activity against cisplatin resistant human SGC-7901 cells assessed as sensitizing activity in presence of cisplatin; format: functional, cell-based
How it was run: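 Cisplatin-resistant SGC-7901/DDP cells co-treated with DDP (15 μM) and compound over 1.0, 2.0, 4.0, 8.0, 12, 16, 20, 24 μM. IC50 derived from inhibition of proliferation.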

SGC-7901 [3] = experiment: Induction of apoptosis in human SGC-7901 cells assessed as upregulation of cleaved caspase 3 expression level by Western blotting analysis; format: functional, cell-based; conditions: dose 3-6 µM
SGC-7901 [4] = experiment: Induction of apoptosis in human SGC-7901 cells assessed as viable cells at 3 uM by FITC/PI staining based flow cytometry analysis (reference value: 94.3 %); format: functional; conditions: read-out: Activity
SGC-7901 [5] = experiment: Induction of apoptosis in human SGC-7901 cells assessed as early apoptotic cells at 3 uM by FITC/PI staining based flow cytometry analysis (reference value: 3.06 %); format: functional
SGC-7901 [6] = experiment: Induction of apoptosis in human SGC-7901 cells assessed as late apoptotic cells at 3 uM by FITC/PI staining based flow cytometry analysis (reference value: 2.56 %); format: functional
SGC-7901 [7] = experiment: Induction of apoptosis in human SGC-7901 cells assessed as necrotic cells at 3 uM by FITC/PI staining based flow cytometry analysis (reference value: 0.068 %); format: functional
SGC-7901 [8] = experiment: Induction of cell cycle arrest in human SGC-7901 cells assessed as accumulation at G0/G1 phase at 3 to 6 uM by flow cytometry analysis; format: functional, cell-based; conditions: dose 3-6 µM
How it was run: (§1)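 SGC-7901/DDP cells exposed to DDP (15 μM) with compound at 8 and 16 μM (parent) or 3 and 6 μM (derivatives). Cell-cycle distribution measured by flow cytometry, with G0/G1 fraction scored.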

[9] = Effect on PI3K/AKT/mTOR signaling pathway in human SGC-7901 cells assessed as reduction in phosphorylated PI3K expression at 3 to 6 uM by Western blotting analysis; format: cell-based; conditions: filed as modulator, dose 3-6 µM
How it was run: (§2)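 SGC-7901/DDP cells given DDP (15 μM) alone or with compound at 8 and 16 μM (parent) or 3 and 6 μM (derivatives). PI3K, Akt, mTOR and their phosphorylated forms detected by Western blotting.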

[10] = Effect on PI3K/AKT/mTOR signaling pathway in human SGC-7901 cells assessed as reduction in phosphorylated AKT expression at 3 to 6 uM by Western blotting analysis; format: cell-based; conditions: filed as modulator, dose 3-6 µM; how it was run: as §2
[11] = Effect on PI3K/AKT/mTOR signaling pathway in human SGC-7901 cells assessed as reduction in phosphorylated mTOR expression at 3 to 6 uM by Western blotting analysis; format: cell-based; conditions: filed as modulator, dose 3-6 µM; how it was run: as §2
[12] = Effect on PI3K/AKT/mTOR signaling pathway in human SGC-7901 cells assessed as change in total PI3K expression at 3 to 6 uM by Western blotting analysis; format: cell-based; conditions: dose 3-6 µM; how it was run: as §2
[13] = Effect on PI3K/AKT/mTOR signaling pathway in human SGC-7901 cells assessed as change in total mTOR expression at 3 to 6 uM by Western blotting analysis; format: cell-based; conditions: dose 3-6 µM; how it was run: as §2
[14] = Effect on PI3K/AKT/mTOR signaling pathway in human SGC-7901 cells assessed as change in total AKT expression at 3 to 6 uM by Western blotting analysis; format: cell-based; conditions: dose 3-6 µM; how it was run: as §2
SGC-7901 [15] = experiment: Induction of apoptosis in human SGC-7901 cells assessed as viable cells at 8 uM by FITC/PI staining based flow cytometry analysis (reference value: 94.3 %); format: functional; conditions: read-out: Activity
SGC-7901 [16] = experiment: Induction of apoptosis in human SGC-7901 cells assessed as early apoptotic cells at 8 uM by FITC/PI staining based flow cytometry analysis (reference value: 3.06 %); format: functional
SGC-7901 [17] = experiment: Induction of apoptosis in human SGC-7901 cells assessed as late apoptotic cells at 8 uM by FITC/PI staining based flow cytometry analysis (reference value: 2.56 %); format: functional
SGC-7901 [18] = experiment: Induction of apoptosis in human SGC-7901 cells assessed as necrotic cells at 8 uM by FITC/PI staining based flow cytometry analysis (reference value: 0.068 %); format: functional
SGC-7901 [19] = experiment: Induction of cell cycle arrest in human SGC-7901 cells assessed as accumulation at G0/G1 phase at 8 to 16 uM by flow cytometry analysis; format: functional, cell-based; conditions: dose 8-16 µM; how it was run: as §1
[20] = Effect on PI3K/AKT/mTOR signaling pathway in human SGC-7901 cells assessed as reduction in phosphorylated PI3K expression at 8 to 16 uM by Western blotting analysis; format: cell-based; conditions: filed as modulator, dose 8-16 µM; how it was run: as §2
[21] = Effect on PI3K/AKT/mTOR signaling pathway in human SGC-7901 cells assessed as reduction in phosphorylated AKT expression at 8 to 16 uM by Western blotting analysis; format: cell-based; conditions: filed as modulator, dose 8-16 µM; how it was run: as §2
[22] = Effect on PI3K/AKT/mTOR signaling pathway in human SGC-7901 cells assessed as reduction in phosphorylated mTOR expression at 8 to 16 uM by Western blotting analysis; format: cell-based; conditions: filed as modulator, dose 8-16 µM; how it was run: as §2
[23] = Effect on PI3K/AKT/mTOR signaling pathway in human SGC-7901 cells assessed as change in total PI3K expression at 8 to 16 uM by Western blotting analysis; format: cell-based; conditions: dose 8-16 µM; how it was run: as §2
[24] = Effect on PI3K/AKT/mTOR signaling pathway in human SGC-7901 cells assessed as change in total AKT expression at 8 to 16 uM by Western blotting analysis; format: cell-based; conditions: dose 8-16 µM; how it was run: as §2
[25] = Effect on PI3K/AKT/mTOR signaling pathway in human SGC-7901 cells assessed as change in total mTOR expression at 8 to 16 uM by Western blotting analysis; format: cell-based; conditions: dose 8-16 µM; how it was run: as §2

NCCCCCCN[C@@H]1CC[C@H](c2ccc(Cl)c(Cl)c2)c2ccccc21 (relative stereo)
Activity (SGC-7901 [1]): Active | IC50 (SGC-7901 [2]): 18.9 µM

O=C(CCCCl)N[C@H]1CC[C@H](c2ccc(Cl)c(Cl)c2)c2ccccc21
Activity (SGC-7901 [1]): inactive

NCCCCN[C@@H]1CC[C@@H](c2ccc(Cl)c(Cl)c2)c2ccccc21 (relative stereo)
Activity (SGC-7901 [3]): Dose-Dependent Effect | Activity (SGC-7901 [1]): Active | IC50 (SGC-7901 [2]): 6.28 µM | viability at 3 µM (SGC-7901 [4]): 30.7% | Activity (SGC-7901 [5]): 2.67% | Activity (SGC-7901 [6]): 44.6% | Activity (SGC-7901 [7]): 14.1% | Activity (SGC-7901 [8]): Active | Activity [9]: Active | Activity [10]: Active | Activity [11]: Active | Activity [12]: inactive | Activity [13]: inactive

Clc1ccc([C@@H]2CC[C@@H](NCc3ccccc3)c3ccccc32)cc1Cl (relative stereo)
Activity (SGC-7901 [1]): Active

COc1ccc(CN[C@@H]2CC[C@@H](c3ccc(Cl)c(Cl)c3)c3ccccc32)cc1 (relative stereo)
Activity (SGC-7901 [1]): Active

CC(C)(C)OC(=O)N1CCN(CCN[C@@H]2CC[C@@H](c3ccc(Cl)c(Cl)c3)c3ccccc32)CC1 (relative stereo)
IC50 (SGC-7901 [2]): 17.1 µM

Clc1ccc([C@H]2CC[C@H](NCCN3CCNCC3)c3ccccc32)cc1Cl (relative stereo)
Activity (SGC-7901 [3]): Dose-Dependent Effect | Activity (SGC-7901 [1]): Active | IC50 (SGC-7901 [2]): 5.2 µM | viability at 3 µM (SGC-7901 [4]): 34.5% | Activity (SGC-7901 [5]): 4.06% | Activity (SGC-7901 [6]): 41% | Activity (SGC-7901 [7]): 20.3% | Activity (SGC-7901 [8]): Active | Activity [9]: Active | Activity [10]: Active | Activity [11]: Active | Activity [14]: inactive | Activity [13]: inactive

NCCCCN[C@@H]1CC[C@H](c2ccc(Cl)c(Cl)c2)c2ccccc21 (relative stereo)
Activity (SGC-7901 [1]): Active | IC50 (SGC-7901 [2]): 6.3 µM

CC(=O)N[C@H]1CC[C@H](c2ccc(Cl)c(Cl)c2)c2ccccc21 (relative stereo)
Activity (SGC-7901 [1]): inactive

COc1ccc(CN[C@@H]2CC[C@@H](c3ccc(Cl)c(Cl)c3)c3ccccc32)cc1OC (relative stereo)
Activity (SGC-7901 [1]): inactive

COc1cccc(CN[C@@H]2CC[C@@H](c3ccc(Cl)c(Cl)c3)c3ccccc32)c1 (relative stereo)
Activity (SGC-7901 [1]): inactive

FC(F)(F)c1cccc(CN[C@@H]2CC[C@@H](c3ccc(Cl)c(Cl)c3)c3ccccc32)c1 (relative stereo)
Activity (SGC-7901 [1]): inactive

NCCN[C@@H]1CC[C@H](c2ccc(Cl)c(Cl)c2)c2ccccc21 (relative stereo)
Activity (SGC-7901 [1]): Active | IC50 (SGC-7901 [2]): 10.7 µM

Clc1ccc([C@@H]2CC[C@@H](NCc3ccc4c(c3)OCO4)c3ccccc32)cc1Cl
Activity (SGC-7901 [1]): inactive

CN[C@H]1CC[C@@H](c2ccc(Cl)c(Cl)c2)c2ccccc21 [SERTRALINE]
Activity (SGC-7901 [3]): Dose-Dependent Effect | IC50 (SGC-7901 [2]): 18.7 µM | viability at 8 µM (SGC-7901 [15]): 55.2% | Activity (SGC-7901 [16]): 4.21% | Activity (SGC-7901 [17]): 20.9% | Activity (SGC-7901 [18]): 19.7% | Activity (SGC-7901 [19]): Active | Activity [20]: Active | Activity [9]: Active | Activity [21]: Active | Activity [10]: Active | Activity [22]: Active | Activity [11]: Active | Activity [23]: inactive | Activity [24]: inactive | Activity [25]: inactive

Clc1ccc(CN[C@@H]2CC[C@@H](c3ccc(Cl)c(Cl)c3)c3ccccc32)cc1Cl (relative stereo)
Activity (SGC-7901 [1]): inactive

Cc1ccc(CN[C@@H]2CC[C@@H](c3ccc(Cl)c(Cl)c3)c3ccccc32)cc1 (relative stereo)
Activity (SGC-7901 [1]): inactive

N[C@@H]1CC[C@H](c2ccc(Cl)c(Cl)c2)c2ccccc21 (relative stereo)
Activity (SGC-7901 [1]): inactive

CCCCN[C@@H]1CC[C@@H](c2ccc(Cl)c(Cl)c2)c2ccccc21 (relative stereo)
Activity (SGC-7901 [1]): Active

N[C@H]1CC[C@H](c2ccc(Cl)c(Cl)c2)c2ccccc21 (relative stereo)
Activity (SGC-7901 [1]): inactive

NCCN[C@@H]1CC[C@@H](c2ccc(Cl)c(Cl)c2)c2ccccc21 (relative stereo)
Activity (SGC-7901 [1]): Active | IC50 (SGC-7901 [2]): 11 µM

Clc1ccc([C@@H]2CC[C@@H](NCc3cccc4ccccc34)c3ccccc32)cc1Cl (relative stereo)
Activity (SGC-7901 [1]): inactive

NCCCCCCN[C@@H]1CC[C@@H](c2ccc(Cl)c(Cl)c2)c2ccccc21 (relative stereo)
Activity (SGC-7901 [1]): Active | IC50 (SGC-7901 [2]): 11.1 µM
